The source of these data is ChEMBL document CHEMBL4732238, “Synthesis, biological evaluation, and structure-activity relationships of new tubulin polymerization inhibitors based on 5-amino-1,2,4-triazole scaffold” (Bioorg Med Chem Lett, 2021).

For test [1], the system named is HeLa. Nature of the test: Cell cycle arrest in human HeLa cells assessed as accumulation at G1/G0 phase at 10 uM measured after 48 hrs by propidium iodide staining based flow cytometry (reference value: 54.82 %). In kind it is functional. A general note: In flow cytometry, cells or beads pass a laser one at a time.
Test [2] has as its system HeLa. Description: Cell cycle arrest in human HeLa cells assessed as accumulation at S phase at 10 uM measured after 48 hrs by propidium iodide staining based flow cytometry (reference value: 30.73 %). In kind it is functional.
Test [3] concerns MCF7. Description: Antiproliferative activity against human MCF7 cells assessed as cell growth inhibition at 100 uM by MTT assay relative to control. In kind it is functional. As to conditions: read-out: GI. The procedure, abridged:
(§1)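 Five human lines (MCF-7, HeLa, A549, PC-3, Panc-1) exposed to a single 100 μM concentration. Viability read by MTT. Results expressed as […] versus untreated control cells.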
A general note: Formazan colour is commonly taken as a measure of viable cells.

Test [4] concerns HeLa. Nature of the test: Antiproliferative activity against human HeLa cells assessed as cell growth inhibition at 100 uM by MTT assay relative to control. The format is functional. To be noted: read-out: GI. The procedure, abridged: as §1
The test system of test [5] is A549. Description: Antiproliferative activity against human A549 cells assessed as cell growth inhibition at 100 uM by MTT assay relative to control. The format is functional. To be noted: read-out: GI. The procedure, abridged:
as §1

Test [6] concerns PC-3. Nature of the test: Antiproliferative activity against human PC-3 cells assessed as cell growth inhibition at 100 uM by MTT assay relative to control. The format is functional. To be noted: read-out: GI. The essentials: as §1
Test [7] deals with PANC-1. Description: Antiproliferative activity against human PANC-1 cells assessed as cell growth inhibition at 100 uM by MTT assay relative to control. In kind it is functional. As to conditions: read-out: GI. The essentials:
as §1

Test [8] deals with MCF7. Description: Antiproliferative activity against human MCF7 cells assessed as cell growth inhibition by MTT assay. In kind it is functional, cell-based. The procedure, abridged:
(§2)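 MTT antiproliferation readout. […] Mean ± SD from three independent experiments.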

The test system of test [9] is HeLa. Nature of the test: Antiproliferative activity against human HeLa cells assessed as cell growth inhibition by MTT assay. In kind it is functional, cell-based. The essentials: as §2
The subject of test [10] is PANC-1. Nature of the test: Antiproliferative activity against human PANC-1 cells assessed as cell growth inhibition by MTT assay. In kind it is functional, cell-based. The essentials:
as §2

Test [11] deals with K562. Nature of the test: Antiproliferative activity against human K562 cells assessed as cell growth inhibition by MTT assay. The format is functional, cell-based.
Test [12] relates to HeLa. Description: Cell cycle arrest in human HeLa cells assessed as accumulation at G2/M phase at 10 uM measured after 48 hrs by propidium iodide staining based flow cytometry (reference value: 14.45 %). In kind it is functional.
For test [13], the system named is HeLa. Description: Cell cycle arrest in human HeLa cells assessed as accumulation at G1/G0 phase at 20 uM measured after 48 hrs by propidium iodide staining based flow cytometry (reference value: 54.82 %). In kind it is functional.
For test [14], the system named is HeLa. Nature of the test: Cell cycle arrest in human HeLa cells assessed as accumulation at S phase at 20 uM measured after 48 hrs by propidium iodide staining based flow cytometry (reference value: 30.73 %). The format is functional.
Test [15] deals with HeLa. Description: Cell cycle arrest in human HeLa cells assessed as accumulation at G2/M phase at 20 uM measured after 48 hrs by propidium iodide staining based flow cytometry (reference value: 14.45 %). In kind it is functional.
Test [16] deals with HeLa. Description: Cell cycle arrest in human HeLa cells assessed as accumulation at G1/G0 phase at 40 uM measured after 48 hrs by propidium iodide staining based flow cytometry (reference value: 54.82 %). The format is functional.
Test [17] relates to HeLa. Description: Cell cycle arrest in human HeLa cells assessed as accumulation at S phase at 40 uM measured after 48 hrs by propidium iodide staining based flow cytometry (reference value: 30.73 %). In kind it is functional.
The subject of test [18] is HeLa. Nature of the test: Cell cycle arrest in human HeLa cells assessed as accumulation at G2/M phase at 40 uM measured after 48 hrs by propidium iodide staining based flow cytometry (reference value: 14.45 %). The format is functional.
The target of test [19] is Tubulin (Homo sapiens) (UniProt P68371+Q9H4B7+P0DPH7+P68366+Q13509+Q71U36+P04350+Q3ZCM7+P07437+P68363+Q9BQE3+Q6PEY2+Q13885+Q9BVA1+Q9BUF5). Nature of the test: Inhibition of tubulin (unknown origin) polymerization at 10 uM measured every 1 min over 20 mins by fluorescence assay relative to control. In kind it is protein-complex assay. The procedure, abridged:
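Tubulin in reaction buffer incubated at 37 °C with test agent at final 10 μM; control 1% DMSO. Polymerization followed at 340 nm, read every minute over 20 min. Run three times.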

The target of test [20] is Tubulin. Nature of the test: Inhibition of tubulin (unknown origin) polymerization measured every 1 min over 20 mins by fluorescence assay. The format is protein-complex assay, Homo sapiens. The essentials: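 Tubulin polymerization at 37 °C in reaction buffer, followed at 340 nm each minute over 20 min; 1% DMSO control. IC50 given as mean of three independent experiments done in quadruplicate.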

Regarding `COc1cc(-c2nc(N)n(CC(=O)Nc3ccc(C(C)(C)C)cc3)n2)cc(OC)c1OC`, the Activity is listed as 54.33% in test [1]; 30.96% in [2]; 14.7% in test [12]; 56.06% in [13]; 28.35% in [14]; 15.59% in test [15]. The Activity was 52.66% in test [16], 18.6% in test [17] and 28.74% in test [18]. Besides, the inhibition of growth at 100 µM in test [3] stood at 93%; in [4], 95%; in test [5], 93%; in test [6] it was 70%; in [7] it was 93%. Besides, the IC50 – broadly, the concentration that inhibits the measured activity by half – in test [8] amounted to 35.6 µM; in test [9], 18.9 µM; in [10], 35.1 µM; in test [11], 9.23 µM. For the same compound, the inhibition (as a rule, the drop in the measured response relative to a control, in per cent) in [19] is 48%.

With `COc1cc(-c2nc(N)n(Cc3ccc(C)cc3)n2)cc(OC)c1OC`, the inhibition of growth at 100 µM was 55% in test [3]; 76% in [4]; 34% in test [5]; 39% in test [6]; 53% in test [7]. Also, the IC50 in test [8] was 73.8 µM; in [9], 46.9 µM; in test [10], 61.5 µM; in [11] it was 17.1 µM. Besides, the inhibition in [19] stood at 25%.

As to `COc1ccc(C(=O)Cn2nc(-c3cc(OC)c(OC)c(OC)c3)nc2N)cc1`, the inhibition of growth at 100 µM in test [3] was found to be 73%; in test [4], 76%; in test [5], 21%; in test [6] it was 31%; in test [7], 57%. In addition, the IC50 in test [8] turned out to be 40.6 µM; in test [9], 52.2 µM; in test [10], 59.8 µM; in test [11] it was 66 µM; in [20] it was 9.4 µM. In [19], this compound registered an inhibition of 52%.
